Experimental data taken from ChEMBL document CHEMBL1136818, “The development of new triazole based inhibitors of tumor necrosis factor-alpha (TNF-alpha) production” (Bioorg Med Chem Lett, 2003).
pIC50: −log10 of the molar value. Where “and” joins values, the source holds several entries; their conditions need not be identical. Equal entries are not always repeated.

Tested on: THP-1
Test: Inhibitory activity against TNF-alpha production using lipopolysaccharide stimulated human monocytic cells
Format: functional, cell-based
Settings: Homo sapiens, THP-1; call rule not given here
In short: (§1)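 THP-1 human monocytic cells (2.0 × 10^5/well), in duplicate cultures, preincubated 15 min with or without inhibitor at various concentrations, then stimulated with LPS 2 μg/mL. TNF-α released measured by ELISA 4 h after stimulation; cell viability after the 4 h incubation checked by MTS assay. Standard deviation typically ±30% of the mean or less.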
Compound `CCOCn1nnc(-c2ccnc(Oc3cccc(NC(C)=O)c3)n2)c1-c1ccc(F)cc1` has a pIC50 of 6.72. In the case of `COCCn1nc(-c2ccncc2)c(-c2ccc(F)cc2)n1`, the pIC50 was 5.43. `CCOCn1nnc(-c2ccc(F)cc2)c1-c1ccnc(N[C@H](C)c2ccccc2)n1` gave a pIC50 of 7.34. Work on `Fc1ccc(-c2[nH]nnc2-c2ccncc2)cc1` yielded a pIC50 of 7.90. Work on `CCOCn1nnc(-c2ccc(F)cc2)c1-c1ccnc(N[C@@H](C)c2ccccc2)n1` yielded a pIC50 of 7.27. `O=C(Nc1ccccc1)n1nc(-c2ccncc2)c(-c2ccc(F)cc2)n1` showed a pIC50 of less than 5.00. `COc1ccc(S(=O)(=O)n2nc(-c3ccncc3)c(-c3ccc(F)cc3)n2)cc1` gave a pIC50 of 5.32. Compound `CCOCn1nnc(-c2ccncc2)c1-c1ccc(F)cc1` has a pIC50 of 6.31. `CCOCn1nnc(-c2ccnc(NCc3ccccc3)n2)c1-c1ccc(F)cc1` gave a pIC50 of 6.25. In the case of `COc1ccc(-n2nc(-c3ccncc3)c(-c3ccc(F)cc3)n2)cc1`, the pIC50 was 5.88. Work on `CCOCn1nnc(-c2ccnc(N[C@H](C)c3ccccc3)n2)c1-c1ccc(F)cc1` yielded a pIC50 of 5.80. `CCOCn1nnc(-c2ccc(F)cc2)c1-c1ccnc(Oc2cccc(NC(C)=O)c2)n1` showed a pIC50 of 8.10. `CCOCn1nnc(-c2ccc(F)cc2)c1-c1ccnc(NCc2ccccc2)n1` showed a pIC50 of 7.00. With `CCOCn1nnc(-c2ccc(F)cc2)c1-c1ccnc(Oc2ccccc2)n1` the pIC50 was 7.13. For `Fc1ccc(-c2nn(C(=S)Sc3ccccc3)nc2-c2ccncc2)cc1`, the pIC50 was 5.43. `CCOCn1nnc(-c2ccnc(N[C@@H](C)c3ccccc3)n2)c1-c1ccc(F)cc1` showed a pIC50 of 6.51. `CCOCn1nc(-c2ccc(F)cc2)c(-c2ccnc(Oc3ccccc3)n2)n1` gave a pIC50 of 5.40. Work on `COc1ccc(-n2nc(-c3ccncc3)c(-c3ccc(F)cc3)n2)cc1OC` yielded a pIC50 of 6.13. Compound `COc1ccc(C(=O)n2nc(-c3ccncc3)c(-c3ccc(F)cc3)n2)cc1` has a pIC50 of 5.48. In the case of `COCn1nc(-c2ccncc2)c(-c2ccc(F)cc2)n1`, the pIC50 was 5.12. With `CN(C(=O)n1nc(-c2ccncc2)c(-c2ccc(F)cc2)n1)c1ccccc1` the pIC50 was 5.72. `CCOC(=O)n1nc(-c2ccncc2)c(-c2ccc(F)cc2)n1` gave a pIC50 of 5.42. Compound `C[S+]([O-])c1ccc(-c2nc(-c3ccc(F)cc3)c(-c3ccncc3)[nH]2)cc1` (centres undefined) [SB-203580] has a pIC50 of 7.14.

Same assay, conditions: thp-1
In the case of `CCOCn1nnc(-c2ccnc(Oc3ccccc3)n2)c1-c1ccc(F)cc1`, the pIC50 was 6.21 and 6.79. `CCOCn1nc(-c2ccncc2)c(-c2ccc(F)cc2)n1` showed a pIC50 of 6.31.

Tested on: not listed separately
Test: Clearance was determined
Format: ADME, organism-based
Settings: rat, in vivo
In the case of `CCOCn1nnc(-c2ccc(F)cc2)c1-c1ccnc(Oc2cccc(NC(C)=O)c2)n1`, the clearance was 36.5 mL/min/kg.

Tested on: not listed separately
Test: Half life period was determined
Format: ADME, organism-based
Settings: rat, in vivo
With `CCOCn1nnc(-c2ccc(F)cc2)c1-c1ccnc(Oc2cccc(NC(C)=O)c2)n1` the half-life was 132 min.

Tested on: THP-1
Test: Inhibitory activity against TNF-alpha production using lipopolysaccharide (LPS) stimulated human monocytic cells (THP-1); NA: Not active
Format: functional, cell-based
Settings: not given
In short: as §1
In the case of `CCOCn1nnc(-c2ccc(F)cc2)c1-c1ccncc1`, the IC50 was “Not Active”.

Tested on: not listed separately
Test: Oral bioavailability in the rat was determined
Format: ADME, organism-based
Settings: in vivo
`CCOCn1nnc(-c2ccc(F)cc2)c1-c1ccnc(Oc2cccc(NC(C)=O)c2)n1` showed a bioavailability of 56%.
